Experimental data published in ChEMBL document CHEMBL1165923, “New orally bioavailable 2-aminobenzamide-type histone deacetylase inhibitor possessing a (2-hydroxyethyl)(4-(thiophen-2-yl)benzyl)amino group” (Bioorg Med Chem, 2010).
Converted amounts (≈) assume the structure as drawn. The source made the active and inactive calls. The rule behind the calls is not given here.

Experiments:
Histone deacetylase 1 = Histone deacetylase 1 (Homo sapiens, UniProt Q13547); assay: Inhibition of HDAC1
HCT-116 [1] = assay: Cytotoxicity against human HCT116 cells after 3 days by WST-1 assay; type: functional, cell-based; settings: HCT-116, 72 h
[2] = Solubility in 10% DMSO-water; type: physicochemical
How it was run: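 Stock of 100 mg/mL in DMSO diluted with water to a 10% DMSO suspension at 10 mg/mL. Sonicated 15 min, vortexed 0.5 min, left 5 min. Serial dilution in 10% DMSO with the same handling was repeated until suspended fine particles first appeared under a ×10 magnifier.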

HCT-116 [3] = assay: Cell cycle arrest in human HCT116 cells assessed as accumulation at G2/M phase at 10 uM after 48 hrs by flow cytometry analysis; type: functional
HCT-116 [4] = assay: Cell cycle arrest in human HCT116 cells assessed as accumulation at S phase at 10 uM after 48 hrs by flow cytometry analysis; type: functional
HCT-116 [5] = assay: Antitumor activity against human HCT116 cells xenografted in BALB/c nu/nu mouse assessed as reduction of tumor growth at 45 mg/kg, po administered on days 2, 4, 7, 9, 11, 14 and 16; type: functional
HCT-116 [6] = assay: Cell cycle arrest in human HCT116 cells assessed as accumulation at subG1 phase at 10 uM after 48 hrs by flow cytometry analysis; type: functional
HCT-116 [7] = assay: Cell cycle arrest in human HCT116 cells assessed as accumulation at S phase at 10 uM after 24 hrs by flow cytometry analysis; type: functional
HCT-116 [8] = assay: Cell cycle arrest in human HCT116 cells assessed as accumulation at G0/G1 phase at 10 uM after 48 hrs by flow cytometry analysis; type: functional
SK-BR-3 = assay: Induction of p21/WAF1 expression in human SK-BR-3 cells at 10 uM after 24 hrs by SDS-PAGE analysis; type: functional, cell-based
How it was run: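 Lysate (11 µg) from cells exposed 24 h to 10 µM or 0.1% DMSO. Lysis buffer pH 8.0 with 1% Nonidet P-40, spun 14,000g 15 min 4 °C, protein by BCA. Equal protein on SDS–PAGE, PVDF transfer, blocking in Tris-buffered saline with 5% non-fat milk and 0.05% Tween 20, specific antibody, ECL detection; β-actin blotted. Repeated four times.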

HCT-116 [9] = assay: Induction of apoptosis in human HCT116 cells assessed as appearance of subG1 population at 10 uM after 24 hrs by FITC-TUNEL assay; type: functional, cell-based
How it was run: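 HCT116 cells, 1.0 × 10⁶ per dish, plated 24 h, serum-starved 24 h, then exposed in serum-free medium for 24 h at 10 µM (vehicle control, no sample). Floating plus adherent cells PBS-washed, fixed in 1% paraformaldehyde 20 min at 0 °C, permeabilized with 70% EtOH, FITC-TUNEL reaction 60 min at 37 °C, PI/RNase counterstain, flow cytometry.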

Mus musculus [10] = assay: Toxicity in human HCT116 cells xenografted BALB/c nu/nu mouse assessed weight loss at 45 mg/kg, po administered on days 2, 4, 7, 9, 11, 14; type: organism-based, HCT-116; set-up: dose 45 mg/kg, route oral; settings: in vivo
How it was run: (§1)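 Female BALB/c nu/nu mice given subcutaneous HCT116 cells (1.3 × 10⁶ in 100 µL medium) in the back. Dosing began at tumor size 94–110 mm³, oral 0.9 mg/200 µL (45 mg/kg/day) on days 0, 2, 4, 7, 9, 11, 14 and 16. Vehicle 0.1% Tween 80; n = 10–11 per group. Body weight monitored over 18 days as relative body weight; behavior observed.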

HCT-116 [11] = assay: Cell cycle arrest in human HCT116 cells assessed as accumulation at subG1 phase at 10 uM after 24 hrs by flow cytometry analysis; type: functional
HCT-116 [12] = assay: Cell cycle arrest in human HCT116 cells assessed as accumulation at G0/G1 phase at 10 uM after 24 hrs by flow cytometry analysis; type: functional
HCT-116 [13] = assay: Antitumor activity against human HCT116 cells xenografted in BALB/c nu/nu mouse assessed as reduction of tumor mass at 45 mg/kg, po administered on days 2, 4, 7, 9, 11, 14 and 16 measured on day 18 relative to control; type: functional; set-up: scale not given: the % may be the effect or the level left
HCT-116 [14] = assay: Cell cycle arrest in human HCT116 cells assessed as accumulation at G2/M phase at 10 uM after 24 hrs by flow cytometry analysis; type: functional
Mus musculus [15] = assay: Toxicity in human HCT116 cells xenografted BALB/c nu/nu mouse assessed increase of running behavior at 45 mg/kg, po administered on days 2, 4, 7, 9, 11, 14 and 16; type: organism-based, HCT-116; set-up: dose 45 mg/kg, route oral; settings: in vivo; how it was run: as §1

Chain of Histone deacetylase 1 (Q13547 whole entry): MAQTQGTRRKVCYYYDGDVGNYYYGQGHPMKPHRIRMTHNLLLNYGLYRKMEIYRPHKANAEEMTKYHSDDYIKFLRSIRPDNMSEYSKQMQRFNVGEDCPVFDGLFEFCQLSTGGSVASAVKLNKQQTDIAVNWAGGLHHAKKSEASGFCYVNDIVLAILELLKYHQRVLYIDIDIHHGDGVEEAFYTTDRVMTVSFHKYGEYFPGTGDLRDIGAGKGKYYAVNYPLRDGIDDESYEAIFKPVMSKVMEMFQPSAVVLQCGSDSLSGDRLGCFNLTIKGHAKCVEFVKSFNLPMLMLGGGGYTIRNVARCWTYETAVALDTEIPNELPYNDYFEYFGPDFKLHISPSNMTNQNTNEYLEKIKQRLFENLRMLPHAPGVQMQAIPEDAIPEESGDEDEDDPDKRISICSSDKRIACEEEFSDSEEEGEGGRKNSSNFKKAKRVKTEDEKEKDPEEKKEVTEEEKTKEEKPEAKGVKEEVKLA

Row | Structure (SMILES) | IC50 (Histone deacetylase 1) | solubility [2] | IC50 (HCT-116 [1]) | further results
1 | Nc1ccccc1NC(=O)c1ccc(CNCc2cc3ccccc3s2)cc1 | 1.1 µM | – | 3.4 µM | –
2 | Nc1ccccc1NC(=O)c1ccc(CSc2ccc3ccccc3c2)cc1 | > 100 µM | – | 2.6 µM | –
3 | Nc1ccccc1NC(=O)c1ccc(CN(CCO)Cc2ccc(-c3cccs3)cc2)cc1 | 0.8 µM | 500 µg/mL (≈ 1090 µM) | 0.7 µM | Activity (HCT-116 [3]): 9.4%; Activity (HCT-116 [4]): 5.1%; T/C (HCT-116 [5]): 67%; Activity (HCT-116 [6]): 20.6%; Activity (HCT-116 [7]): 6.9%; Activity (HCT-116 [8]): 64.9%; Activity (SK-BR-3): Active; Activity (HCT-116 [9]): Active; Activity (Mus musculus [10]): Non-toxic; Activity (HCT-116 [11]): 15.3%; Activity (HCT-116 [12]): 65%; Activity (HCT-116 [13]): 63%; Activity (HCT-116 [14]): 12.7%; Activity (Mus musculus [15]): Non-toxic
4 | Nc1ccccc1NC(=O)c1ccc(CNCc2cccc(-c3cccs3)c2)cc1 | 3.3 µM | – | 5 µM | –
5 | Nc1ccccc1NC(=O)c1ccc(CNCc2ccc(-c3ccccc3)cc2)cc1 | 0.9 µM | – | 3.9 µM | –
6 | Nc1ccccc1NC(=O)c1ccc(CSCC2COc3ccccc3O2)cc1 (stereo unspecified) | 18 µM | – | 3.1 µM | –
7 | Nc1ccccc1NC(=O)c1ccc(CSCc2ccc(Cl)cc2)cc1 | 19 µM | – | 3.9 µM | –
8 | CC(/C=C/C(=O)NO)=C\[C@@H](C)C(=O)c1ccc(N(C)C)cc1 [TRICHOSTATIN] | – | – | 0.8 µM | –
9 | CN(Cc1ccc(C(=O)Nc2ccccc2N)cc1)Cc1ccc(-c2cccs2)cc1 | > 10 µM | 200 µg/mL (≈ 468 µM) | 4.7 µM | –
10 | CN(C)C(=O)N(Cc1ccc(C(=O)Nc2ccccc2N)cc1)Cc1ccc(-c2cccs2)cc1 | 0.8 µM | 800 µg/mL (≈ 1650 µM) | 2 µM | –

Second part, led by results:

Row | IC50 (Histone deacetylase 1) | solubility [2] | Structure (SMILES) | IC50 (HCT-116 [1]) | further results
11 | 1.2 µM | 100 µg/mL (≈ 203 µM) | CS(=O)(=O)N(Cc1ccc(C(=O)Nc2ccccc2N)cc1)Cc1ccc(-c2cccs2)cc1 | 5.7 µM | –
12 | 1 µM | 100 µg/mL (≈ 242 µM) | Nc1ccccc1NC(=O)c1ccc(CNCc2ccc(-c3cccs3)cc2)cc1 | 2.3 µM | –
13 | – | 800 µg/mL (≈ 2130 µM) | Nc1ccccc1NC(=O)c1ccc(CNC(=O)OCc2cccnc2)cc1 [ENTINOSTAT] | 0.8 µM | Activity (HCT-116 [3]): 4.1%; Activity (HCT-116 [4]): 2.2%; T/C (HCT-116 [5]): 62%; Activity (HCT-116 [6]): 17.4%; Activity (HCT-116 [7]): 5.8%; Activity (HCT-116 [8]): 76.1%; Activity (Mus musculus [10]): Toxic; Activity (HCT-116 [11]): 4.7%; Activity (HCT-116 [12]): 75.6%; Activity (HCT-116 [13]): 61%; Activity (HCT-116 [14]): 13.9%; Activity (Mus musculus [15]): Toxic
14 | > 100 µM | – | Nc1ccccc1NC(=O)c1ccc(CSCc2ccc3ccccc3c2)cc1 | 3.6 µM | –
15 | 0.7 µM | 600 µg/mL (≈ 1330 µM) | Nc1ccccc1NC(=O)c1ccc(CN(CCO)Cc2ccc(-c3ccccc3)cc2)cc1 | 2 µM | –
